# What was measured:
# L1210 = test: Tested for inhibition of L1210 mouse leukemia cell growth in culture; format: functional, cell-based
# Method in brief: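 L1210 mouse leukemia cells were grown in culture with the test agent. The result was expressed as IC50, the concentration that inhibits cell growth by 50%.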
# [1] = Compound was tested for its solubility in 0.20 M aqueous NaH2PO4 initially at pH 7; format: ADME; details: 0.20 M aqueous NaH2PO4, pH 7
# [2] = Compound was tested for its solubility in 0.01 M aqueous NaH2PO4 initially at pH 7; format: ADME; details: 0.01 M aqueous NaH2PO4, pH 7
# Method in brief: (§1)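 Compound was dissolved to saturation in 0.01 M aqueous NaH2PO4 adjusted initially to pH 7. Solubility was reported as mg/mL, and the pH reached by the saturated solution was recorded.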
# [3] = pH attained by the compound at saturation after dissolving in 0.01 M aqueous NaH2PO4 initially at pH 7; format: ADME; details: buffer; method in brief: as §1
# [4] = pH attained by the compound at saturation after dissolving in 0.20 M aqueous NaH2PO4 initially at pH 7; format: ADME; details: buffer
# Dihydrofolate reductase = target: T1, Dihydrofolate reductase (Homo sapiens, UniProt P00374); test: Effect against dihydrofolate reductase (DHFR)
# T1 sequence (P00374 whole entry): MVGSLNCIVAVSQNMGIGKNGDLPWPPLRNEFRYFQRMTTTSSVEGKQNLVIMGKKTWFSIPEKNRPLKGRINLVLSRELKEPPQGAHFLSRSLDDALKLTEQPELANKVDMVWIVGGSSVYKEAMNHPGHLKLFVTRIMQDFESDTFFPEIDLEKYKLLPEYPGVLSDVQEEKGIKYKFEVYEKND
IC50 (L1210) [µM],Compound,other results
16,C=CCN(Cc1ccc2nc(OC)nc(O)c2c1)c1ccc(C(=O)NC(CCC(=O)O)C(=O)O)cc1 (stereo not drawn),–
80,COc1nc(O)c2cc(CN(CCCO)c3ccc(C(=O)NC(CCC(=O)O)C(=O)O)cc3)ccc2n1 (stereo not drawn),–
> 100,C#CCN(Cc1ccc2nc(OCC)nc(O)c2c1)c1ccc(C(=O)NC(CCC(=O)O)C(=O)O)cc1 (stereo not drawn),–
100,C#CCN(Cc1ccc2nc(OCCOC)nc(O)c2c1)c1ccc(C(=O)NC(CCC(=O)O)C(=O)O)cc1 (stereo not drawn),–
1.9,C#CCN(Cc1ccc2nc(OC)nc(O)c2c1)c1ccc(C(=O)NC(CCC(=O)O)C(=O)O)cc1 (stereo not drawn),solubility [1]: 6600 µg/mL; solubility [2]: 1200 µg/mL; pH [3]: 4.93; pH [4]: 5.67
12,CCN(Cc1ccc2nc(OC)nc(O)c2c1)c1ccc(C(=O)NC(CCC(=O)O)C(=O)O)cc1 (stereo not drawn),–
60,C#CCN(Cc1ccc2nc(S)nc(O)c2c1)c1ccc(C(=O)NC(CCC(=O)O)C(=O)O)cc1 (stereo not drawn),–
7.3,COc1nc(O)c2cc(CN(CCO)c3ccc(C(=O)NC(CCC(=O)O)C(=O)O)cc3)ccc2n1 (stereo not drawn),–
> 100,C#CCN(Cc1ccc2nc(OCCO)nc(O)c2c1)c1ccc(C(=O)NC(CCC(=O)O)C(=O)O)cc1 (stereo not drawn),–
17,COc1nc(O)c2cc(CN(CCF)c3ccc(C(=O)NC(CCC(=O)O)C(=O)O)cc3)ccc2n1 (stereo not drawn),–
7,COc1nc(O)c2cc(CN(C)c3ccc(C(=O)NC(CCC(=O)O)C(=O)O)cc3)ccc2n1 (stereo not drawn),–
6.4,COc1nc(O)c2cc(CNc3ccc(C(=O)NC(CCC(=O)O)C(=O)O)cc3)ccc2n1 (stereo not drawn),Ki (Dihydrofolate reductase): ~0.6 µM

# Second part, the compound before the results:
Compound,IC50 (L1210) [µM],other results
C#CCN(Cc1ccc2nc(NCCN)nc(O)c2c1)c1ccc(C(=O)NC(CCC(=O)O)C(=O)O)cc1 (stereo not drawn),97,–
C#CCN(Cc1ccc2nc(NCC)nc(O)c2c1)c1ccc(C(=O)NC(CCC(=O)O)C(=O)O)cc1 (stereo not drawn),> 100,–
C#CCN(Cc1ccc2nc(NCCN(C)C)nc(O)c2c1)c1ccc(C(=O)NC(CCC(=O)O)C(=O)O)cc1 (stereo not drawn),> 100,–
C#CCN(Cc1ccc2nc(Cl)nc(O)c2c1)c1ccc(C(=O)NC(CCC(=O)O)C(=O)O)cc1 (stereo not drawn),67,–
C#CCN(Cc1ccc2nc(N(C)C)nc(O)c2c1)c1ccc(C(=O)NC(CCC(=O)O)C(=O)O)cc1 (stereo not drawn),> 100,–
C#CCN(Cc1ccc2nc(NCCO)nc(O)c2c1)c1ccc(C(=O)NC(CCC(=O)O)C(=O)O)cc1 (stereo not drawn),47,–
C#CCN(Cc1ccc2nc(NCC(=O)O)nc(O)c2c1)c1ccc(C(=O)NC(CCC(=O)O)C(=O)O)cc1 (stereo not drawn),> 100,–
C#CCN(Cc1ccc2nc(SC)nc(O)c2c1)c1ccc(C(=O)NC(CCC(=O)O)C(=O)O)cc1 (stereo not drawn),13,–
C#CCN(Cc1ccc2nc(-n3ccnc3)nc(O)c2c1)c1ccc(C(=O)NC(CCC(=O)O)C(=O)O)cc1 (stereo not drawn),> 100,–
C#CCN(Cc1ccc2nc(NC)nc(O)c2c1)c1ccc(C(=O)NC(CCC(=O)O)C(=O)O)cc1 (stereo not drawn),24,–
C#CCN(Cc1ccc2[nH]c(N)nc(=O)c2c1)c1ccc(C(=O)NC(CCC(=O)O)C(=O)O)cc1 (stereo not drawn),3.4,solubility [1]: 60 µg/mL; solubility [2]: 50 µg/mL; pH [3]: 5.76; pH [4]: 6.78
C#CCN(Cc1ccc2nc(Oc3ccccc3)nc(O)c2c1)c1ccc(C(=O)NC(CCC(=O)O)C(=O)O)cc1 (stereo not drawn),> 100,–

# Reference: ChEMBL document CHEMBL1124413, “Quinazoline antifolate thymidylate synthase inhibitors: nitrogen, oxygen, sulfur, and chlorine substituents in the C2 position” (J Med Chem, 1989)
